Converted amounts (≈) assume the structure as drawn.
Columns and labels:
Streptococcus pyogenes [1] = assay: Antibacterial activity against macrolide-resistant Streptococcus pyogenes 237 harboring mutation in L4 ribosomal protein after 20 passages and 10 compound-free subculturing by retest method
Streptococcus pyogenes [2] = assay: Antibacterial activity against macrolide-resistant Streptococcus pyogenes 2094 harboring erm(A) gene after overnight incubation by agar dilution method
Streptococcus pyogenes [3] = assay: Antibacterial activity against Streptococcus pyogenes harboring mutation in L4 ribosomal protein after overnight incubation by agar dilution method; type: functional
Method in brief: (§1)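 Clinical isolates collected 1998–2008, with macrolide-resistance genes confirmed by PCR. MICs by agar dilution on Mueller-Hinton agar with 5% sheep blood. Inoculum 10^4 CFU/spot, incubated overnight at 35°C in ambient air. S. pneumoniae ATCC 49619 was the quality-control strain in every run.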

Streptococcus pyogenes [4] = assay: Antibacterial activity against macrolide-resistant Streptococcus pyogenes 237 harboring mutation in L4 ribosomal protein after 50 passages following overnight incubation by agar dilution method
Streptococcus pyogenes [5] = assay: Antibacterial activity against Streptococcus pyogenes harboring erm(A) gene after overnight incubation by agar dilution method; type: functional
Method in brief: as §1

Streptococcus pneumoniae [6] = assay: Antibacterial activity against macrolide-susceptible Streptococcus pneumoniae after overnight incubation by agar dilution method; type: functional
Method in brief: (§2)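 Agar dilution MICs on Mueller-Hinton agar with 5% sheep blood. Inoculum 10^4 CFU/spot, incubated overnight at 35°C in ambient air. Clinical S. pneumoniae or group A streptococcal isolates; resistance genotypes (erm(B), erm(A), mef(A)/mef(E)) were assigned by PCR. S. pneumoniae ATCC 49619 served as QC strain in each run. Range, MIC50 and MIC90 reported per phenotype group.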

Streptococcus pneumoniae [7] = assay: Antibacterial activity against Streptococcus pneumoniae harboring erm(A) gene after overnight incubation by agar dilution method; type: functional
Method in brief: as §1

Streptococcus pneumoniae [8] = assay: Antibacterial activity against macrolide-susceptible Streptococcus pneumoniae 7127 harboring S20N mutation in L4 ribosomal protein and A105V mutation in L22 ribosomal protein after 43 passages and 10 compound-free subculturing by retest method; type: functional
Streptococcus pneumoniae [9] = assay: Antibacterial activity against macrolide-resistant Streptococcus pneumoniae 3009 harboring mutation in 23S rRNA after overnight incubation by agar dilution method; type: functional
Streptococcus pneumoniae [10] = assay: Antibacterial activity against quinolone-susceptible Streptococcus pneumoniae after overnight incubation by agar dilution method; type: functional
Method in brief: (§3)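 Agar dilution on Mueller-Hinton agar supplemented with 5% sheep blood. Inoculum 10^4 CFU/spot, incubated overnight at 35°C in ambient air. Test strains were clinical pneumococcal isolates. S. pneumoniae ATCC 49619 was included as the quality control strain in each run. MIC range, MIC50 and MIC90 were reported for each susceptibility category.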

Streptococcus pneumoniae [11] = assay: Antibacterial activity against macrolide-resistant Streptococcus pneumoniae 1076 harboring erm(B) and mef(A) gene after 14 passages and 10 compound-free subculturing by retest method; type: functional
Method in brief: (§4)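 Multistep selection by daily serial passage in subinhibitory drug concentrations. Medium was cation-adjusted Mueller-Hinton broth plus 5% lysed horse blood. Each day the next inoculum came from the tube 1–2 dilutions below the MIC whose turbidity matched the growth control, for up to 50 days. Clone MICs by CLSI macrodilution; identity to the parent confirmed by SmaI PFGE.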

Streptococcus pneumoniae [12] = assay: Antibacterial activity against macrolide-resistant Streptococcus pneumoniae 1076 harboring erm(B) and mef(A) gene after overnight incubation by agar dilution method; type: functional
Streptococcus pneumoniae [13] = assay: Antibacterial activity against Streptococcus pneumoniae harboring erm(B) gene after overnight incubation by agar dilution method; type: functional
Method in brief: as §1

Streptococcus pyogenes [14] = assay: Antibacterial activity against macrolide-resistant Streptococcus pyogenes 2011 harboring mef(A) gene after overnight incubation by agar dilution method
Streptococcus pneumoniae [15] = assay: Antibacterial activity against quinolone-resistant Streptococcus pneumoniae after overnight incubation by agar dilution method; type: functional
Method in brief: as §3

Streptococcus pneumoniae [16] = assay: Antibacterial activity against Streptococcus pneumoniae harboring mutation in L4 ribosomal protein after overnight incubation by agar dilution method; type: functional
Method in brief: as §1

Streptococcus pyogenes [17] = assay: Antibacterial activity against macrolide-resistant Streptococcus pyogenes 237 harboring mutation in L4 ribosomal protein after 43 passages and 10 compound-free subculturing by retest method
Streptococcus pneumoniae [18] = assay: Antibacterial activity against macrolide-resistant Streptococcus pneumoniae 1635 harboring erm(A) gene after overnight incubation by agar dilution method; type: functional
Streptococcus pneumoniae [19] = assay: Antibacterial activity against Streptococcus pneumoniae harboring mutation in 23S rRNA after overnight incubation by agar dilution method; type: functional
Method in brief: as §1

Streptococcus pneumoniae [20] = assay: Antibacterial activity against macrolide-resistant Streptococcus pneumoniae harboring mef(A) gene after overnight incubation by agar dilution method; type: functional
Method in brief: as §2

Streptococcus pneumoniae [21] = assay: Antibacterial activity against macrolide-resistant Streptococcus pneumoniae harboring mutation in L4 ribosomal protein after overnight incubation by agar dilution method; type: functional
Method in brief: as §2

Streptococcus pneumoniae [22] = assay: Antibacterial activity against macrolide-resistant Streptococcus pneumoniae 1635 harboring erm(A) gene after 49 passages and 10 compound-free subculturing by retest method; type: functional
Method in brief: as §4

Streptococcus pyogenes [23] = assay: Antibacterial activity against macrolide-susceptible Streptococcus pyogenes after overnight incubation by agar dilution method; type: functional
Method in brief: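 Agar dilution on Mueller-Hinton agar supplemented with 5% sheep blood, inoculum 10^4 CFU/spot, read after overnight incubation at 35°C in ambient air. Clinical isolates with defined genotypes; S. pneumoniae ATCC 49619 quality control strain included in each run. MIC50/MIC90 are MICs inhibiting 50% and 90% of isolates.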

Streptococcus pneumoniae [24] = assay: Antibacterial activity against macrolide-resistant Streptococcus pneumoniae 1076 harboring erm(B) and mef(A) gene after 18 passages and 10 compound-free subculturing by retest method; type: functional
Method in brief: as §4

Streptococcus pneumoniae [25] = assay: Antibacterial activity against macrolide-susceptible Streptococcus pneumoniae 1077 after 49 passages and 10 compound-free subculturing by retest method; type: functional
Streptococcus pneumoniae [26] = assay: Antibacterial activity against macrolide-susceptible Streptococcus pneumoniae 7127 harboring S20N mutation in L4 ribosomal protein and A105V mutation in L22 ribosomal protein after 15 passages and 10 compound-free subculturing by retest method; type: functional
Streptococcus pneumoniae [27] = assay: Antibacterial activity against macrolide-resistant Streptococcus pneumoniae 2686 harboring mutation in L4 ribosomal protein after 25 passages and 10 compound-free subculturing by retest method; type: functional
Streptococcus pyogenes [28] = assay: Antibacterial activity against macrolide-resistant Streptococcus pyogenes 2094 harboring erm(A) gene after 22 passages and 10 compound-free subculturing by retest method
Streptococcus pneumoniae [29] = assay: Antibacterial activity against macrolide-resistant Streptococcus pneumoniae 3009 harboring mutation in 23S rRNA after 25 passages and 10 compound-free subculturing by retest method; type: functional
Streptococcus pneumoniae [30] = assay: Antibacterial activity against Streptococcus pneumoniae harboring erm(B) and mef(A) gene after overnight incubation by agar dilution method; type: functional
Method in brief: as §1

Streptococcus pneumoniae [31] = assay: Antibacterial activity against macrolide-resistant Streptococcus pneumoniae 2686 harboring mutation in L4 ribosomal protein after overnight incubation by agar dilution method; type: functional
Streptococcus pneumoniae [32] = assay: Antibacterial activity against macrolide-resistant Streptococcus pneumoniae 24 harboring erm(B) gene after 14 passages and 10 compound-free subculturing by retest method; type: functional
Method in brief: as §4

SMILES: CC[C@H]1OC(=O)[C@H](C)C(=O)[C@H](C)[C@@H](O[C@@H]2O[C@H](C)C[C@H](N(C)C)[C@H]2O)[C@](C)(OC)C[C@@H](C)C(=O)[C@H](C)[C@H]2N(CCCCn3cnc(-c4cccnc4)c3)C(=O)O[C@]12C [TELITHROMYCIN]
- MIC (Streptococcus pyogenes [1]): 1 µg/mL (≈ 1.23 µM)
- MIC (Streptococcus pyogenes [2]): 0.03 µg/mL (≈ 0.0369 µM)
- MIC (Streptococcus pyogenes [3]): 0.06 µg/mL (≈ 0.0739 µM)
- MIC (Streptococcus pyogenes [4]): 0.125 µg/mL (≈ 0.154 µM)
- MIC50 (Streptococcus pyogenes [5]): 0.06 µg/mL (≈ 0.0739 µM)
- MIC90 (Streptococcus pyogenes [5]): 0.125 µg/mL (≈ 0.154 µM)
- MIC50 (Streptococcus pneumoniae [6]): 0.03 µg/mL (≈ 0.0369 µM)
- MIC90 (Streptococcus pneumoniae [6]): 0.03 µg/mL (≈ 0.0369 µM)
- MIC (Streptococcus pneumoniae [7]): 0.03 µg/mL (≈ 0.0369 µM)
- MIC (Streptococcus pneumoniae [8]): 0.008 µg/mL (≈ 0.00985 µM)
- MIC (Streptococcus pneumoniae [9]): 0.016 µg/mL (≈ 0.0197 µM)
- MIC50 (Streptococcus pneumoniae [10]): 0.125 µg/mL (≈ 0.154 µM)
- MIC90 (Streptococcus pneumoniae [10]): 0.5 µg/mL (≈ 0.616 µM)
- MIC (Streptococcus pneumoniae [11]): > 64 µg/mL
- MIC (Streptococcus pneumoniae [12]): 0.5 µg/mL (≈ 0.616 µM)
- MIC50 (Streptococcus pneumoniae [13]): 0.06 µg/mL (≈ 0.0739 µM)
- MIC90 (Streptococcus pneumoniae [13]): 1 µg/mL (≈ 1.23 µM)
- MIC (Streptococcus pyogenes [14]): 0.5 µg/mL (≈ 0.616 µM)
- MIC50 (Streptococcus pneumoniae [15]): 0.03 µg/mL (≈ 0.0369 µM)
- MIC90 (Streptococcus pneumoniae [15]): 0.125 µg/mL (≈ 0.154 µM)
- MIC50 (Streptococcus pneumoniae [16]): 0.125 µg/mL (≈ 0.154 µM)
- MIC90 (Streptococcus pneumoniae [16]): 0.25 µg/mL (≈ 0.308 µM)
- MIC (Streptococcus pyogenes [17]): 0.06 µg/mL (≈ 0.0739 µM)
- MIC (Streptococcus pneumoniae [18]): 0.004 µg/mL (≈ 0.00493 µM)
- MIC (Streptococcus pneumoniae [19]): 0.03 µg/mL (≈ 0.0369 µM)
- MIC50 (Streptococcus pneumoniae [20]): 0.125 µg/mL (≈ 0.154 µM)
- MIC90 (Streptococcus pneumoniae [20]): 0.25 µg/mL (≈ 0.308 µM)
- MIC50 (Streptococcus pneumoniae [21]): 0.125 µg/mL (≈ 0.154 µM)
- MIC90 (Streptococcus pneumoniae [21]): 0.25 µg/mL (≈ 0.308 µM)
- MIC (Streptococcus pneumoniae [22]): 0.016 µg/mL (≈ 0.0197 µM)
- MIC50 (Streptococcus pyogenes [23]): 0.06 µg/mL (≈ 0.0739 µM)
- MIC90 (Streptococcus pyogenes [23]): 0.06 µg/mL (≈ 0.0739 µM)
- MIC (Streptococcus pneumoniae [24]): 32 µg/mL (≈ 39.4 µM)
- MIC (Streptococcus pneumoniae [25]): 0.06 µg/mL (≈ 0.0739 µM)
- MIC (Streptococcus pneumoniae [26]): 0.008 µg/mL (≈ 0.00985 µM)
- MIC (Streptococcus pneumoniae [27]): 0.5 µg/mL (≈ 0.616 µM)
- MIC (Streptococcus pyogenes [28]): 0.125 µg/mL (≈ 0.154 µM)
- MIC (Streptococcus pneumoniae [29]): 0.06 µg/mL (≈ 0.0739 µM)
- MIC50 (Streptococcus pneumoniae [30]): 0.5 µg/mL (≈ 0.616 µM)
- MIC90 (Streptococcus pneumoniae [30]): 1 µg/mL (≈ 1.23 µM)
- MIC (Streptococcus pneumoniae [31]): 0.06 µg/mL (≈ 0.0739 µM)

SMILES: CC[C@H]1OC(=O)[C@@](C)(F)C(=O)[C@H](C)[C@@H](O[C@@H]2O[C@H](C)C[C@H](N(C)C)[C@H]2O)[C@](C)(OC)C[C@@H](C)C(=O)[C@H](C)[C@H]2N(CCCCn3cc(-c4cccc(N)c4)nn3)C(=O)O[C@]12C [SOLITHROMYCIN]
- MIC (Streptococcus pyogenes [1]): 0.5 µg/mL (≈ 0.592 µM)
- MIC (Streptococcus pyogenes [2]): 0.03 µg/mL (≈ 0.0355 µM)
- MIC (Streptococcus pyogenes [3]): 0.06 µg/mL (≈ 0.071 µM)
- MIC50 (Streptococcus pyogenes [5]): 0.03 µg/mL (≈ 0.0355 µM)
- MIC90 (Streptococcus pyogenes [5]): 0.125 µg/mL (≈ 0.148 µM)
- MIC50 (Streptococcus pneumoniae [6]): 0.008 µg/mL (≈ 0.00947 µM)
- MIC90 (Streptococcus pneumoniae [6]): 0.015 µg/mL (≈ 0.0178 µM)
- MIC (Streptococcus pneumoniae [7]): 0.008 µg/mL (≈ 0.00947 µM)
- MIC (Streptococcus pneumoniae [8]): 0.004 µg/mL (≈ 0.00473 µM)
- MIC (Streptococcus pneumoniae [9]): 0.016 µg/mL (≈ 0.0189 µM)
- MIC50 (Streptococcus pneumoniae [10]): 0.03 µg/mL (≈ 0.0355 µM)
- MIC90 (Streptococcus pneumoniae [10]): 0.25 µg/mL (≈ 0.296 µM)
- MIC (Streptococcus pneumoniae [11]): 2 µg/mL (≈ 2.37 µM)
- MIC (Streptococcus pneumoniae [12]): 1 µg/mL (≈ 1.18 µM)
- MIC50 (Streptococcus pneumoniae [13]): 0.03 µg/mL (≈ 0.0355 µM)
- MIC90 (Streptococcus pneumoniae [13]): 0.5 µg/mL (≈ 0.592 µM)
- MIC50 (Streptococcus pneumoniae [15]): 0.008 µg/mL (≈ 0.00947 µM)
- MIC90 (Streptococcus pneumoniae [15]): 0.06 µg/mL (≈ 0.071 µM)
- MIC (Streptococcus pyogenes [17]): 0.03 µg/mL (≈ 0.0355 µM)
- MIC (Streptococcus pneumoniae [18]): 0.008 µg/mL (≈ 0.00947 µM)
- MIC (Streptococcus pneumoniae [19]): 0.002 µg/mL (≈ 0.00237 µM)
- MIC50 (Streptococcus pneumoniae [20]): 0.03 µg/mL (≈ 0.0355 µM)
- MIC90 (Streptococcus pneumoniae [20]): 0.125 µg/mL (≈ 0.148 µM)
- MIC (Streptococcus pneumoniae [32]): 0.06 µg/mL (≈ 0.071 µM)
- MIC (Streptococcus pneumoniae [32]; Streptococcus pneumoniae, 24, read-out: MIC): 0.06 µg/mL (≈ 0.071 µM)
- MIC (Streptococcus pneumoniae [22]): 0.008 µg/mL (≈ 0.00947 µM)
- MIC50 (Streptococcus pyogenes [23]): 0.015 µg/mL (≈ 0.0178 µM)
- MIC90 (Streptococcus pyogenes [23]): 0.03 µg/mL (≈ 0.0355 µM)
- MIC (Streptococcus pneumoniae [24]): 32 µg/mL (≈ 37.9 µM)
- MIC (Streptococcus pneumoniae [25]): 0.06 µg/mL (≈ 0.071 µM)
- MIC (Streptococcus pneumoniae [26]): 0.008 µg/mL (≈ 0.00947 µM)
- MIC (Streptococcus pneumoniae [27]): 0.016 µg/mL (≈ 0.0189 µM)
- MIC (Streptococcus pyogenes [28]): 0.03 µg/mL (≈ 0.0355 µM)
- MIC (Streptococcus pneumoniae [29]): 0.03 µg/mL (≈ 0.0355 µM)
- MIC50 (Streptococcus pneumoniae [30]): 0.125 µg/mL (≈ 0.148 µM)
- MIC90 (Streptococcus pneumoniae [30]): 0.25 µg/mL (≈ 0.296 µM)
- MIC (Streptococcus pneumoniae [31]): 0.03 µg/mL (≈ 0.0355 µM)
